Measured values taken from ChEMBL document CHEMBL1148831, “1,3-disubstituted ureas functionalized with ether groups are potent inhibitors of the soluble epoxide hydrolase with improved pharmacokinetic properties” (J Med Chem, 2007).

How the values were obtained:
[1] = Stability in human liver microsomes at 100 uM after 1 hr; format: ADME, Microsome; details: read-out: Stability
[2] = Stability in human liver S9 fraction at 100 uM after 1 hr; format: ADME, subcellular; details: read-out: Stability
Procedure, shortened: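 Human liver microsomes (0.125 mg protein) or S9 (0.056 mg) in 0.1 M sodium phosphate pH 7.4, preincubated 5 min at 37°C. Compound added from 100 μM stock (final 1.0 μM). Started with NADPH-generating system (NADP, glucose 6-phosphate, G6PDH, MgCl₂), shaken 60 min at 37°C, stopped with cold ethanol with internal standard. Percent remaining vs 0-min ethanol-quenched control.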

[3] = Partition coefficient, log P of the compound; format: physicochemical; details: octanol/water
[4] = Elimination half life in rat at 5 mg/kg, po; format: ADME, organism-based; set-up: dose 5 mg/kg, route oral; details: in vivo
Procedure, shortened: (§1)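 Rodents dosed by oral gavage at 5 mg/kg in oleic oil solution (0.1 mL mice, 1 mL rats). Whole blood (10 μL) sampled at 0, 0.5, 1, 2, 4, 6, 8 and 24 h and analysed by LC/MS/MS. Elimination t1/2 (min) from noncompartmental fit of concentration-time data, averaged over at least three animals.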

[5] = Elimination half life in dog at 0.3 mg/kg, po; format: ADME, organism-based, Canis lupus familiaris; set-up: dose 0.3 mg/kg, route oral; details: in vivo
Procedure, shortened: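 Oral gavage at 0.3 mg/kg in 3 ml tristerate at body temperature. Plasma assayed by LC/MS/MS. t1/2 from noncompartmental fit, minutes, at least three animals.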

[6] = Elimination half life in mouse at 5 mg/kg, po; format: ADME, organism-based; set-up: dose 5 mg/kg, route oral; details: in vivo; procedure, shortened: as §1

Row | SMILES | remaining at 1 h, 100 µM [1] [%] | remaining at 1 h, 100 µM [2] [%] | logP [3] | half-life [4] [h] | half-life [5] [h] | half-life [6] [h]
1 | CCOCCOCCOCCCCCNC(=O)NC12CC3CC(CC(C3)C1)C2 | 30 | 11 | 3.6 | 0.65 | 3 | 
2 | CCOCCOCCOCCCCCCC(=O)NC12CC3CC(CC(C3)C1)C2 | 32 | 5 |  |  |  | 
3 | CCOCCOCCOCCCCCNC(=O)CC12CC3CC(CC(C3)C1)C2 | 5 |  |  |  |  | 
4 | CCOCCOCCOC1CCC(NC(=O)NC23CC4CC(CC(C4)C2)C3)CC1 (stereo unspecified) | 91 | 79 | 2.9 | 2.5 | 1.5 | 2.67
5 | CCCCOCCCCCNC(=O)NC12CC3CC(CC(C3)C1)C2 | 25 |  | 5 |  | 2.17 | 
6 | CCCC(C)COCCCCCNC(=O)NC12CC3CC(CC(C3)C1)C2 (stereo unspecified) | 12 |  |  |  |  | 
7 | CCCOCCCOCCCCCNC(=O)NC12CC3CC(CC(C3)C1)C2 | 6.8 |  |  |  |  | 
8 | CCCOCCCCOCCCCCNC(=O)NC12CC3CC(CC(C3)C1)C2 | 7.5 |  |  |  |  | 
9 | CCc1ccc(OCCOCCOCCCCCNC(=O)NC23CC4CC(CC(C4)C2)C3)cc1 | 21 |  |  |  |  | 
10 | COCCOCCOCCOCCCCCNC(=O)NC12CC3CC(CC(C3)C1)C2 | 54 | 14 |  |  |  | 
11 | O=C(NCCCCCOCCCN1CCOCC1)NC12CC3CC(CC(C3)C1)C2 | 89 | 34 | 2.4 | 3.33 | 1.5 | 0.25
12 | CS(=O)(=O)NCCOCCOCCCCCNC(=O)NC12CC3CC(CC(C3)C1)C2 | 42 | 12 |  |  |  | 
13 | O=C(NC1CCC(OCCCN2CCOCC2)CC1)NC12CC3CC(CC(C3)C1)C2 (stereo unspecified) | 92 | 81 | 2.2 | 1.83 | 2.17 | 1.33
14 | O=C(Nc1ccc(OCCCN2CCOCC2)cc1)NC12CC3CC(CC(C3)C1)C2 | 93 | 97 | 2.9 |  | 2.17 | 
15 | CCCCC(C)OCCCCCNC(=O)NC12CC3CC(CC(C3)C1)C2 (stereo unspecified) | 12 |  |  |  |  | 
16 | CS(=O)(=O)NCCCCCOCCCCCNC(=O)NC12CC3CC(CC(C3)C1)C2 | 59 |  |  |  |  | 
17 | CCOCCOCCOc1cccc(NC(=O)NC23CC4CC(CC(C4)C2)C3)c1 | 56 | 9 |  |  |  | 
18 | O=C(NCCCCCOCCOCCOCC(F)(F)F)NC12CC3CC(CC(C3)C1)C2 | 39 | 1.1 |  |  |  | 
19 | CCOCCOCCOc1ccc(NC(=O)NC23CC4CC(CC(C4)C2)C3)cc1 |  | 70 | 3.9 | 9.67 | 5.33 | 
20 | CCCCCOC1CCC(NC(=O)NC23CC4CC(CC(C4)C2)C3)CC1 (stereo unspecified) | 22 |  | > 5 | 2 | 2 | 2.83
